Drawing on ChEMBL document CHEMBL1137478, “Optimization of triarylimidazoles for Tie2: influence of conformation on potency” (Bioorg Med Chem Lett, 2007), this text covers IC50, inhibition and inhibition in vivo for 21 molecules.

The target of assay [1] is T1, Angiopoietin-1 receptor (Homo sapiens, UniProt Q02763). Kind of assay: Inhibition of Tie2.
Assay [2] deals with T1, Angiopoietin-1 receptor. Put plainly: Inhibition of Tie2 at 10 uM.
Assay [3] deals with Mus musculus. Kind of assay: Inhibition of bFGF-stimulated angiogenesis in Matrigel mouse model at 25 mg/kg, po after 6 days. Format: functional. The conditions noted are these: 144 h. The method, boiled down:
(§1)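 Mice bear Matrigel plugs in which angiogenesis is driven by bFGF; compound given as two doses. Control groups are untreated bFGF mice and mice without bFGF. Animals are killed after 6 days, and the heme content of the Matrigel plug is measured as the angiogenesis read-out.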

The subject of assay [4] is Mus musculus. Kind of assay: Inhibition of bFGF-stimulated angiogenesis in Matrigel mouse model at 50 mg/kg, po after 6 days. Format: functional. Conditions: 144 h. The method, boiled down:
as §1

Assay [5] in a line: Inhibition of GSK3. The arrangement: species or system Homo sapiens.
Assay [6] deals with RAC-alpha serine/threonine-protein kinase (Homo sapiens, UniProt P31749). Kind of assay: Inhibition of AKT1.
The target in assay [7] is Insulin-like growth factor 1 receptor (Homo sapiens, UniProt P08069). Put plainly: Inhibition of IGFR1.
For another assay, the target named is Insulin receptor (Homo sapiens, UniProt P06213). Put plainly: Inhibition of INSR.
The target in assay [8] is T2, Receptor-type tyrosine-protein kinase FLT3 (Homo sapiens, UniProt P36888).
T2 sequence (P36888 whole entry): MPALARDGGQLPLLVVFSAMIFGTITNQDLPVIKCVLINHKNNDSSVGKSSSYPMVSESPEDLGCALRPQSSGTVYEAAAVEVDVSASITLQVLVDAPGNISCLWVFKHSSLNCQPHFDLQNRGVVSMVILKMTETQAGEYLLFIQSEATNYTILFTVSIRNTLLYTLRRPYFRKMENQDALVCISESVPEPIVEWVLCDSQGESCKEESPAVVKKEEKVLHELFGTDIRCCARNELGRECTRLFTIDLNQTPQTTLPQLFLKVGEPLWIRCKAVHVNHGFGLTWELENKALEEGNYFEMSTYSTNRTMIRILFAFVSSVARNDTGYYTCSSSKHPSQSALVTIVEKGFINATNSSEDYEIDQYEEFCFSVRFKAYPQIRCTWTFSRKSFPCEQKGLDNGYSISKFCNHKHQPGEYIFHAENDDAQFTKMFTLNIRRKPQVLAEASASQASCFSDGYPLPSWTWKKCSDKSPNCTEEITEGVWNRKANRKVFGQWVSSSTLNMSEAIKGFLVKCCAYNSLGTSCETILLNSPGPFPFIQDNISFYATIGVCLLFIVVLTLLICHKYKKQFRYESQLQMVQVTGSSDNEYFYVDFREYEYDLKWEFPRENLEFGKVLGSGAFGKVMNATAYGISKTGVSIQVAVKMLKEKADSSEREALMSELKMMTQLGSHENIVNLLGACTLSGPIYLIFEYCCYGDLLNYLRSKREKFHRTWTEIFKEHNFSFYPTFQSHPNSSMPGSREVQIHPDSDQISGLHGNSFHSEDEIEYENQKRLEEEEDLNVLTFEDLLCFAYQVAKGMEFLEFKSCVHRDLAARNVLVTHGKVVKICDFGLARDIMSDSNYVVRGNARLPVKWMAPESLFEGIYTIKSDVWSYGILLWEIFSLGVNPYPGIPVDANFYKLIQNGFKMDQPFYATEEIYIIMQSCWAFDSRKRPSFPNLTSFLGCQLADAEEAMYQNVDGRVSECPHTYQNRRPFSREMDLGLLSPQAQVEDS
Kind of assay: Inhibition of FLT3.

Assay [9] has as its target Mast/stem cell growth factor receptor Kit (Homo sapiens, UniProt P10721). Kind of assay: Inhibition of KIT.
The target of assay [10] is Platelet-derived growth factor receptor alpha (Homo sapiens, UniProt P16234). Kind of assay: Inhibition of PDGFRalpha.
Assay [11] has as its target Platelet-derived growth factor receptor beta (Homo sapiens, UniProt P09619). Kind of assay: Inhibition of PDGFRbeta.
Assay [12] addresses Vascular endothelial growth factor receptor 2 (Homo sapiens, UniProt P35968). Kind of assay: Inhibition of VEGFR2.
Assay [13] addresses Fibroblast growth factor receptor 1 (Homo sapiens, UniProt P11362). Kind of assay: Inhibition of FGFR1.
For assay [14], the target named is Hepatocyte growth factor receptor (Homo sapiens, UniProt P08581). Put plainly: Inhibition of MET.
The target in assay [15] is Tyrosine-protein kinase ABL1 (Homo sapiens, UniProt P00519). Kind of assay: Inhibition of Abl kinase.
The target in assay [16] is Protein kinase C beta type (Homo sapiens, UniProt P05771). Put plainly: Inhibition of PKCbeta1.
The target of another assay is MAP kinase p38 (Homo sapiens, UniProt O15264+Q15759+Q16539+P53778). Kind of assay: Inhibition of mitogen-activated protein kinase p38. Format: protein assay.
Assay [17] concerns the target Cyclin-dependent kinase 2 (Homo sapiens, UniProt P24941). Kind of assay: Inhibition of CDK2.
A further assay concerns the target T3, TGF-beta receptor type-1 (Homo sapiens, UniProt P36897).
T3 sequence (P36897 whole entry): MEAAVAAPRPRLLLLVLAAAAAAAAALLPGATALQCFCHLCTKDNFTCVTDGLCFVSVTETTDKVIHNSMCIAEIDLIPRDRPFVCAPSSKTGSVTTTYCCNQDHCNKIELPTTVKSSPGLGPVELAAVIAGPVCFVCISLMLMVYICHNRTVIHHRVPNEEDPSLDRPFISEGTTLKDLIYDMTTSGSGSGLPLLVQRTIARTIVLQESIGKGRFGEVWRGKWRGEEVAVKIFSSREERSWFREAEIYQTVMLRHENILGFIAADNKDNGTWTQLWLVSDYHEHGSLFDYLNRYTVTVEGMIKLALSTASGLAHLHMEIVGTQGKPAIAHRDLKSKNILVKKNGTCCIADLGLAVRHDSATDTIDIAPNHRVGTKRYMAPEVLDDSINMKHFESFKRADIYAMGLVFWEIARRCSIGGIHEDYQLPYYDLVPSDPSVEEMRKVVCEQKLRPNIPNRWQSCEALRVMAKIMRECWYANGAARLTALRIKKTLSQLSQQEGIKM

Assay [18] has as its target Macrophage colony-stimulating factor 1 receptor (Homo sapiens, UniProt P07333).

T1 sequence (Q02763 whole entry): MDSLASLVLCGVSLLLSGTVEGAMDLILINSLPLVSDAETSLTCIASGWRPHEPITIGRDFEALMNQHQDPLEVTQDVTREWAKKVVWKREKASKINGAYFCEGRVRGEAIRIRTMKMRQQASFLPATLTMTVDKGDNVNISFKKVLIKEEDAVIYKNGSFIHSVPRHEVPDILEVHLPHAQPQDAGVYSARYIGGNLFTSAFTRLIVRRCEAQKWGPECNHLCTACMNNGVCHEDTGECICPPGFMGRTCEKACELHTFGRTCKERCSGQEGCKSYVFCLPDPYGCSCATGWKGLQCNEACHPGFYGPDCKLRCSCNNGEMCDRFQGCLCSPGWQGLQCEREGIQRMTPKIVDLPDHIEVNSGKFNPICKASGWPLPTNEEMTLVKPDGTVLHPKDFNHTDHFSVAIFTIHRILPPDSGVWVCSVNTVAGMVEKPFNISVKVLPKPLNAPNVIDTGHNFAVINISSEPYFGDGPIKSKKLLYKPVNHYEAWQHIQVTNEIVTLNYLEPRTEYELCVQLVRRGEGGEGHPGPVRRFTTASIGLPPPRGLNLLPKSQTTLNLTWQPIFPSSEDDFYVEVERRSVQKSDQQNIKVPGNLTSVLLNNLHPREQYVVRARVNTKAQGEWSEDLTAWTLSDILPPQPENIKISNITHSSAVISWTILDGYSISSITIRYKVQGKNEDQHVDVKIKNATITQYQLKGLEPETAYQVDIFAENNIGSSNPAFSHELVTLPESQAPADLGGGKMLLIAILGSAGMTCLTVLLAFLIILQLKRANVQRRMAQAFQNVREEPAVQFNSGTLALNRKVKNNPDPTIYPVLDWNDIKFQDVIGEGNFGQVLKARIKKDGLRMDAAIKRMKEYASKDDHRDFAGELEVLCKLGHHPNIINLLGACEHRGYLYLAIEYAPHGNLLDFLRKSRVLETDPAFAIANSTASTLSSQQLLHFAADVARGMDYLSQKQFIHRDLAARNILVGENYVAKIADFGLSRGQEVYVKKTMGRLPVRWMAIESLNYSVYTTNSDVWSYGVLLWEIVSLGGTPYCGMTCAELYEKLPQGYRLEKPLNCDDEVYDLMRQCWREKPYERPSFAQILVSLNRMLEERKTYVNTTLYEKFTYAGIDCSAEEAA
Chain of Hepatocyte growth factor receptor (P08581 whole entry): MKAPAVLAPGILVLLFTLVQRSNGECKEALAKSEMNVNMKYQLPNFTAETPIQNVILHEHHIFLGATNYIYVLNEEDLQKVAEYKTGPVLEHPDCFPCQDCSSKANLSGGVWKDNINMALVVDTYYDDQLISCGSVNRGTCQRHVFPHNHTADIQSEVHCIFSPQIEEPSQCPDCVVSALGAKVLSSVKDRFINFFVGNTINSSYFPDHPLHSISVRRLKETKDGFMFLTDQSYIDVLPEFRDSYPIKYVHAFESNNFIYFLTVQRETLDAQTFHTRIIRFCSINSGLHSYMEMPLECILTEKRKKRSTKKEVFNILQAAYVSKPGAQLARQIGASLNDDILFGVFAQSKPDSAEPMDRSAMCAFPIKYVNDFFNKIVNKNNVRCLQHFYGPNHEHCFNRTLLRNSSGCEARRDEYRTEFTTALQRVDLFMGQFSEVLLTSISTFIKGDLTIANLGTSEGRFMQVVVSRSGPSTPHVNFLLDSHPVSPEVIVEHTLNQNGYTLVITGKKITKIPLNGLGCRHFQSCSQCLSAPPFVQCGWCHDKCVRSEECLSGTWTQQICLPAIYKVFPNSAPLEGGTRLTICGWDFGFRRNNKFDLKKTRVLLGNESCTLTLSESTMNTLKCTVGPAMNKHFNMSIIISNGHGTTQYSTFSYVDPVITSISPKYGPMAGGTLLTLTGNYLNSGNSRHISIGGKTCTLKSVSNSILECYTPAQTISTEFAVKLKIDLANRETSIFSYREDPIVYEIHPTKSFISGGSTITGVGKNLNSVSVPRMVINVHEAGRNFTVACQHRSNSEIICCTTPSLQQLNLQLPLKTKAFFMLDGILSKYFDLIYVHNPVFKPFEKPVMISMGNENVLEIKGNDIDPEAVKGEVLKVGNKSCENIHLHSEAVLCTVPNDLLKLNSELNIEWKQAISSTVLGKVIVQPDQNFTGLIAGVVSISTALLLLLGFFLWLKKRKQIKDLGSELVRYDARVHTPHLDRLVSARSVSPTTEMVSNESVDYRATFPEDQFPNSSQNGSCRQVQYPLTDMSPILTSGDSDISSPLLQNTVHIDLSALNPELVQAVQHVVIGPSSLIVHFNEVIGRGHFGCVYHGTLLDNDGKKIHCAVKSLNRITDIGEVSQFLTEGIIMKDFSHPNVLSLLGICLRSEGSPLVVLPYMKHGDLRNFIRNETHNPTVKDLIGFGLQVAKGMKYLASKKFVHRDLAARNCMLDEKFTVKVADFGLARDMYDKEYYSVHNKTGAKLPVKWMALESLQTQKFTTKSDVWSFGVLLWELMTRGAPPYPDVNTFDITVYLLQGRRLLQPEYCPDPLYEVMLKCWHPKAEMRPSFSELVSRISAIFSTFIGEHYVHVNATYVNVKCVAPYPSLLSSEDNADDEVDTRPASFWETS
Chain of Macrophage colony-stimulating factor 1 receptor (P07333 whole entry): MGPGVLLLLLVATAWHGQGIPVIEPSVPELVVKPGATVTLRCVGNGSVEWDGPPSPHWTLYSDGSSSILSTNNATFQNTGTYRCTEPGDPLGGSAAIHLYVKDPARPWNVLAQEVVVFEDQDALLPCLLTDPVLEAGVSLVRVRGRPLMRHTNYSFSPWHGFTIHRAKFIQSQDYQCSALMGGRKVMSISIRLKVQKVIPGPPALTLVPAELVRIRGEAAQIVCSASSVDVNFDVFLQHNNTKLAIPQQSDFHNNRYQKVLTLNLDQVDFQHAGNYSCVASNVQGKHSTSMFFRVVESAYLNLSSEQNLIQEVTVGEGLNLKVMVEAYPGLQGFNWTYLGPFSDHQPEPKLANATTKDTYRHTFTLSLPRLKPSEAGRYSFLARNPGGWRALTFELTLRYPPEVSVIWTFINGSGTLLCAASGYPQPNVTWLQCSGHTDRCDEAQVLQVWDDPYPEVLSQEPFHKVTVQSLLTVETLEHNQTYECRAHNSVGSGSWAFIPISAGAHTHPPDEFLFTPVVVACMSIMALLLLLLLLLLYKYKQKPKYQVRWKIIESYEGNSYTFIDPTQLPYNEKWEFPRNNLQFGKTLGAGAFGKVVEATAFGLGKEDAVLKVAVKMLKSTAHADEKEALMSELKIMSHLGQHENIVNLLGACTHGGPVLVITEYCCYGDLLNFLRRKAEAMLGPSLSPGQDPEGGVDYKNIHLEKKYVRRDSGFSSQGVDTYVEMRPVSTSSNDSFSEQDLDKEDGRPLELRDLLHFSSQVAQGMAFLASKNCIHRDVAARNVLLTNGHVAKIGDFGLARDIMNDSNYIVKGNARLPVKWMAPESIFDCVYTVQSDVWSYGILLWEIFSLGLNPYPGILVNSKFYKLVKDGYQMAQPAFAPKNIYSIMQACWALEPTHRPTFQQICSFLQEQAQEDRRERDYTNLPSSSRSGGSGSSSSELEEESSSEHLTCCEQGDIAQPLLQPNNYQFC
Chain of Platelet-derived growth factor receptor alpha (P16234 whole entry): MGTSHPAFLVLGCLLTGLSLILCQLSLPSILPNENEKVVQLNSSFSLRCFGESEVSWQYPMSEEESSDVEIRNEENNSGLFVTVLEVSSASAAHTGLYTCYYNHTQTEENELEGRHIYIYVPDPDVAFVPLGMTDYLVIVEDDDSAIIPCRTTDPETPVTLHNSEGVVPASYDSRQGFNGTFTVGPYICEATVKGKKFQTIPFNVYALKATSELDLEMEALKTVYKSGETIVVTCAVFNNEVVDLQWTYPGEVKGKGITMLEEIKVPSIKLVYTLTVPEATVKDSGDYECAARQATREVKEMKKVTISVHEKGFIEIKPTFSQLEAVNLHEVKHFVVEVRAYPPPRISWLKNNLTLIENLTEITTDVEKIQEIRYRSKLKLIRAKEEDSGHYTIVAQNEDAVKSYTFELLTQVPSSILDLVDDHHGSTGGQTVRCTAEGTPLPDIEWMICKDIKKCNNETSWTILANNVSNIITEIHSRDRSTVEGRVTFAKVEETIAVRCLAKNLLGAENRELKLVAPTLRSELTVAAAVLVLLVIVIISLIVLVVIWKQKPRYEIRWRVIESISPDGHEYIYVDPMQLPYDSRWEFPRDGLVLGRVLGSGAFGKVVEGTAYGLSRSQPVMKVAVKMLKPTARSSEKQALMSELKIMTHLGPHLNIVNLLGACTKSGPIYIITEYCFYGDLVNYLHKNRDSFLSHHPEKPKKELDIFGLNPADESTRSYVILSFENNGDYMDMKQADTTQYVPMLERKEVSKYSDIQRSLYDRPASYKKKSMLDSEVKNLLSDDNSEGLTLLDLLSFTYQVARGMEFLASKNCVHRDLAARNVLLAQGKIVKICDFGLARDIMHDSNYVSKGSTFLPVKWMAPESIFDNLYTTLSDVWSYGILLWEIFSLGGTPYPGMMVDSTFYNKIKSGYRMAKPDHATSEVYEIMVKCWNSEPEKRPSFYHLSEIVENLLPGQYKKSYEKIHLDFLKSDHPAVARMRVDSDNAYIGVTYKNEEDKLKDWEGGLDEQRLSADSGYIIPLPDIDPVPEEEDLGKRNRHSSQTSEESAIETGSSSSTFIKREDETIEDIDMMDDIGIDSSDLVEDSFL
Chain of RAC-alpha serine/threonine-protein kinase (P31749 whole entry): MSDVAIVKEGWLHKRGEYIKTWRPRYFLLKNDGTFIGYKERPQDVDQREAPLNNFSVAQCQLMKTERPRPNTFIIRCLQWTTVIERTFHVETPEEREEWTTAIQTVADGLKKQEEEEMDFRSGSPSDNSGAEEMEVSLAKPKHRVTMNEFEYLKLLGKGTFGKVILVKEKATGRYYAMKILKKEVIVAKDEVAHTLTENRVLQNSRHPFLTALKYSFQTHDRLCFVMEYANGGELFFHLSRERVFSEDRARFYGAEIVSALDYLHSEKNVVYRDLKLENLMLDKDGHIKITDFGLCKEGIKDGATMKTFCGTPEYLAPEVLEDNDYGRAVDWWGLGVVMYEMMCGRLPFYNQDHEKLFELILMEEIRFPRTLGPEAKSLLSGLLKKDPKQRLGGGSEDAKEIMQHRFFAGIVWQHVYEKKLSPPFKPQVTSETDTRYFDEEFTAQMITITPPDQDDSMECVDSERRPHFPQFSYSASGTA

A word on the IC50: it is the point on the concentration scale where inhibition reaches its midpoint. `COc1ccc2cc(-c3nc(-c4ccccc4C(C)C)[nH]c3-c3ccncc3)ccc2c1`: at Angiopoietin-1 receptor [1], half-maximal inhibition (IC50) was put at 836 nM. This counts as sub-micromolar.

In the case of `COc1ccc2cc(-c3nc(-c4ccccc4F)[nH]c3-c3ccncc3)ccc2c1`, at Angiopoietin-1 receptor [1], the half-inhibitory concentration (IC50) came to 1600 nM.

`COc1ccc2cc(-c3[nH]c(-c4ccc(SC)cc4Cl)nc3-c3ccncc3)ccc2c1` returned a concentration for half-maximal inhibition (IC50) on Angiopoietin-1 receptor [1] of 1500 nM. The IC50 values of the last two molecules are within 1.5-fold of each other. On the same count and under the same terms, under `COc1ccc2cc(-c3[nH]c(-c4ccccc4C)nc3-c3ccncc3)ccc2c1` stands 387 nM; under `COc1ccc2cc(-c3[nH]c(-c4ccc(S(C)(=O)=O)cc4Cl)nc3-c3ccncc3)ccc2c1`, 59 nM; under `COc1ccc2cc(-c3c(-c4ccncc4)nc(-c4ccc(SC)cc4C)n3C)ccc2c1`, 335 nM. In the case of `COc1ccc2cc(-c3[nH]c(-c4ccccc4Br)nc3-c3ccncc3)ccc2c1`, the 50% inhibitory concentration (IC50) against Angiopoietin-1 receptor [1] was found to be 82 nM. Compared with the last molecule, the IC50 is about 4.1-fold lower. On Angiopoietin-1 receptor [1], `COc1ccc2cc(-c3[nH]c(-c4ccc([S+](C)[O-])cc4Cl)nc3-c3ccncc3)ccc2c1` (stereo not given) had an IC50 of 51 nM. On the same count and under the same terms, the figure for `COc1ccc2cc(-c3nc(-c4ccc(S(C)(=O)=O)cc4)[nH]c3-c3ccncc3)ccc2c1` is 250 nM; for `COc1ccc2cc(-c3nc(-c4ccccc4Cl)[nH]c3-c3ccncc3)ccc2c1` it is 157 nM. As a reminder, the inhibition is how much of the control response was suppressed. The low end stands for a weak effect, the high end for a strong effect. As for `COc1ccc2cc(-c3nc(-c4ccccc4)[nH]c3-c3ccncc3)ccc2c1`, the inhibition on Angiopoietin-1 receptor [2] is 60%.

As for `CCc1ccccc1-c1nc(-c2ccc3cc(OC)ccc3c2)c(-c2ccncc2)[nH]1`, the half-maximal inhibitory concentration (IC50) at Angiopoietin-1 receptor [1] came out at 346 nM. The same measure, in the same setting: under `COc1ccc2cc(-c3[nH]c(-c4c(Cl)cccc4Cl)nc3-c3ccncc3)ccc2c1` stands 78 nM; under `COc1ccc2cc(-c3c(-c4ccncc4)nc(-c4ccc(S(C)(=O)=O)cc4C)n3C)ccc2c1`, 114 nM; under `COc1ccc2cc(-c3nc(-c4ccccc4C(F)(F)F)[nH]c3-c3ccncc3)ccc2c1`, 260 nM.

`COc1ccc2cc(-c3nc(-c4ccc([S@+](C)[O-])cc4C)[nH]c3-c3ccncc3)ccc2c1` yielded a concentration for half-maximal inhibition (IC50) at Angiopoietin-1 receptor [1] of 95 nM. This IC50 lies about 2.7-fold lower than the previous one. In turn, `COc1ccc2cc(-c3[nH]c(-c4ccc(SC)cc4C)nc3-c3ccncc3)ccc2c1` had a 50% inhibitory concentration (IC50) on Angiopoietin-1 receptor [1] of 1300 nM. Still for that read-out and setting: under `COc1ccc2cc(-c3nc(-c4ccc([S+](C)[O-])cc4C)[nH]c3-c3ccncc3)ccc2c1` (stereo not given) stands 36 nM.

As a reminder, the inhibition in vivo is the drop in the measured response relative to a control, in per cent. Lower therefore signals a response near the control. On to `COc1ccc2cc(-c3c(-c4ccncc4)nc(-c4ccc([S+](C)[O-])cc4C)n3C)ccc2c1` (stereo not given), for which, in the assay with Mus musculus [3], the inhibition in vivo at 25 mg/kg amounted to 35%. Moreover, testing at 50 mg/kg in the assay on Mus musculus [4] gave an inhibition in vivo of 80%. For the same molecule, the 50% inhibitory concentration (IC50) in assay [5] is above 30000 nM; in assay [6], above 30000 nM; against Angiopoietin-1 receptor [1], 12 nM; in assay [7] it was above 30000 nM; against Insulin receptor, above 30000 nM; in assay [8], above 30000 nM. The IC50 in assay [9] is above 30000 nM; in assay [10], above 30000 nM; in [11], above 30000 nM; in assay [12] it was 1500 nM; in [13] it was 9700 nM; in assay [14], above 30000 nM. In addition, the IC50 is above 30000 nM in assay [15]; above 30000 nM in assay [16]; 4100 nM on MAP kinase p38; above 30000 nM in assay [17]; 296 nM against TGF-beta receptor type-1; 550 nM in assay [18]. Turning to `COc1ccc2cc(-c3[nH]c(-c4ccc(S(C)(=O)=O)cc4C)nc3-c3ccncc3)ccc2c1`, on Angiopoietin-1 receptor [1], 40 nM corresponded to half-maximal inhibition (IC50). Same read-out and setting: the figure for `COc1ccc2cc(-c3nc(-c4ccc([S@@+](C)[O-])cc4C)[nH]c3-c3ccncc3)ccc2c1` is 22 nM.
